According to ChEMBL document CHEMBL1142121, “Triterpenoids from the floral spikes of Betula platyphylla var. japonica and their reversing activity against multidrug-resistant cancer cells” (J Nat Prod, 2007):
Active and inactive are the calls of the source. No cut-off for these calls is given here.

Assays:
[1] = Cytotoxicity against human colchicine-resistant KBC2 cells in presence of 2.5 uM colchicine after 48 hrs by MTT assay; type: cell-based; details: KB-C2, 48 h
How it was run: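 Colchicine-resistant KB-C2 cells, maintained in DMEM/10% FBS with 2 µg/mL colchicine. Seeded at 5 × 10^3 cells/well, preincubated 24 h, then given graded test concentrations (DMSO final <0.5%) together with 2.5 µM colchicine for 48 h at 37 °C, 5% CO2. MTT read-out. IC50 was 50% of vehicle-control absorbance. Mean ± SE, 3–4 experiments.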

[2] = tested on: K562; assay: Cytotoxicity against human K562 cells after 48 hrs by MTT assay; type: cell-based; details: K562, 48 h
How it was run: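 K562 leukemia cells, 1 × 10^4 cells/well in medium with 10% FBS, preincubated 24 h. Test samples were then added at various concentrations (DMSO final <0.5%) for 48 h at 37 °C, 5% CO2. MTT assay. IC50 was 50% absorbance relative to vehicle controls. Mean ± SE from 3–4 experiments.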

[3] = tested on: KB; assay: Cytotoxicity against human KB cells after 48 hrs by MTT assay; type: cell-based
How it was run: (§1)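 KB and KB-C2 cells grown in DMEM with 10% FBS, with KB-C2 maintained with 2 µg/mL colchicine. 5 × 10^3 cells/well were preincubated 24 h, then exposed 48 h at 37 °C, 5% CO2 to graded concentrations (DMSO final <0.5%). MTT read-out. IC50 was the concentration giving 50% of vehicle-control absorbance. Mean ± SE of 3–4 experiments.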

[4] = Cytotoxicity against human doxorubicin-resistant K562/Adr cells in presence of 1 uM doxorubicin after 48 hrs by MTT assay; type: cell-based
[5] = tested on: MCF7; assay: Cytotoxicity against human MCF7 cells after 48 hrs by MTT assay; type: cell-based; details: MCF7, 48 h
How it was run: (§2)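 MCF7 or COLO205 cells in RPMI1640 with 10% FBS, seeded at 5 × 10^3 cells and preincubated 24 h. Graded concentrations (DMSO final <0.5%) were then applied for 48 h at 37 °C, 5% CO2. Proliferation read by MTT. IC50 was the concentration halving absorbance versus vehicle-treated controls. Mean ± SE of 3–4 experiments.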

[6] = Cytotoxicity against human colchicine-resistant KBC2 cells after 48 hrs by MTT assay; type: cell-based; details: KB-C2, 48 h; how it was run: as §1
[7] = tested on: COLO 205; assay: Cytotoxicity against human COLON205 cells after 48 hrs by MTT assay; type: cell-based; details: COLO 205, 48 h; how it was run: as §2
[8] = Cytotoxicity against human doxorubicin-resistant K562/Adr cells after 48 hrs by MTT assay; type: cell-based
How it was run: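 Doxorubicin-resistant K562/Adr cells, maintained in RPMI1640/10% FBS containing 0.5 µM doxorubicin. Seeded at 1 × 10^4 cells/well, preincubated 24 h, then incubated 48 h at 37 °C, 5% CO2 with graded test concentrations (DMSO final <0.5%). MTT read-out. IC50 was 50% of vehicle-control absorbance. Mean ± SE, 3–4 experiments.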

[9] = tested on: MDR; assay: Reversal of MDR against KBC2 cells assessed as reduction in cytotoxicity of colchicine at 5 ug/ml; type: functional, cell-based; details: Homo sapiens

Row | Structure (SMILES) | IC50 [1] [µM] | IC50 [2] [µM] | IC50 [3] [µM] | IC50 [4] [µM] | IC50 [5] [µM] | IC50 [6] [µM] | IC50 [7] [µM] | IC50 [8] [µM] | Activity [9]
1 | CC(C)(O)[C@H]1CC[C@@](C)([C@H]2CC[C@]3(C)[C@@H]2CC[C@@H]2[C@@]4(C)CCC(=O)C(C)(C)[C@@H]4CC[C@]23C)O1 [OCOTILLONE] | 64.2 | > 100 | > 100 | > 100 | > 100 | > 100 | > 100 | > 100 | –
2 | CC(C)(O)[C@H]1CC[C@@](C)([C@H]2CC[C@]3(C)[C@@H]2CC[C@@H]2[C@@]4(C)CC[C@@H](OC(=O)CC(=O)O)C(C)(C)[C@@H]4CC[C@]23C)O1 | 65.5 | 57.5 | 60.8 | 42.5 | 64.1 | 69.6 | 55.6 | 47.2 | –
3 | CC(=O)O[C@@H]1C[C@@H]2[C@@]3(C)CC[C@@H](OC(=O)CC(=O)O)C(C)(C)[C@@H]3CC[C@@]2(C)[C@]2(C)CC[C@H]([C@]3(C)CC[C@H](C(C)(C)O)O3)[C@@H]12 [PAPYRIFERIC ACID] | 60.1 | 47.6 | 47.8 | 34.5 | 71.7 | 66 | 52.2 | 42.5 | –
4 | CC(=O)O[C@@H]1C[C@@H]2[C@@]3(C)CC[C@@H](OC(C)=O)C(C)(C)[C@@H]3CC[C@@]2(C)[C@]2(C)CC[C@H]([C@]3(C)CC[C@H](C(C)(C)O)O3)[C@@H]12 | 3 | 26.2 | 35.1 | 23.9 | 78.4 | 62.2 | 58 | 33.2 | –
5 | CC(C)(O)[C@H]1CC[C@@](C)([C@H]2CC[C@]3(C)[C@@H]2CC[C@@H]2[C@@]4(C)CC[C@@H](O)C(C)(C)[C@@H]4CC[C@]23C)O1 | 28.6 | 48.5 | 43.4 | 45.2 | 57.9 | 55.3 | – | 73.9 | –
6 | C=C(C)[C@@H]1CC[C@]2(C)[C@H](CCC3=C4CC(C)(C)CC[C@]4(C)CC[C@]32C)[C@@]1(C)CCC(=O)O | 36.3 | 28 | 27.5 | 24.8 | 37.4 | 58 | 38.1 | 25.9 | –
7 | COC(=O)CC(=O)O[C@@H]1CC[C@]2(C)[C@H]3CC[C@@H]4[C@@H]([C@]5(C)CCC(=O)O5)CC[C@@]4(C)[C@]3(C)CC[C@H]2C1(C)C | 3.3 | 47.2 | 58 | 26.5 | > 100 | 30.4 | > 100 | 56.1 | –
8 | CC(=O)O[C@@H]1C[C@@H]2[C@@]3(C)CC[C@@H](O)C(C)(C)[C@@H]3CC[C@@]2(C)[C@]2(C)CC[C@H]([C@]3(C)CC[C@H](C(C)(C)O)O3)[C@@H]12 | 3.5 | 27.5 | 36.5 | 15.3 | 34.2 | 25.7 | 36.7 | 15.4 | –
9 | C=C1CC[C@]2(C)CC[C@]3(C)[C@H](CC[C@@H]4[C@@](C)(CCC(=O)O)[C@H](C(=C)C)CC[C@]43C)[C@@H]2[C@H]1C | > 100 | > 100 | > 100 | > 100 | > 100 | > 100 | > 100 | > 100 | –
10 | CC(C)(O)[C@H]1CC[C@@]2(C)C1CC[C@]1(C)[C@@H]2CC[C@@H]2[C@@]3(C)CCC(=O)C(C)(C)[C@@H]3CC[C@]21C (stereo not given in full) [HYDROXYHOPANONE] | > 100 | > 100 | > 100 | > 100 | > 100 | > 100 | 77.1 | > 100 | –
11 | CC(C)(O)[C@@H]1CC[C@@](C)([C@H]2CC[C@]3(C)[C@@H]2CC[C@@H]2[C@@]4(C)CCC(=O)C(C)(C)[C@@H]4CC[C@]23C)O1 [CABRALEONE] | 62.4 | > 100 | > 100 | > 100 | > 100 | > 100 | > 100 | > 100 | –
12 | CC1(C)[C@H](O)CC[C@]2(C)[C@H]3CC[C@@H]4[C@@H]([C@]5(C)CCC(=O)O5)CC[C@@]4(C)[C@]3(C)CC[C@@H]12 [CABRALEAHYDROXYLACTONE] | 20.6 | > 100 | > 100 | > 100 | > 100 | > 100 | > 100 | > 100 | –
13 | C=C(C)[C@@H]1CC[C@]2(C(=O)O)CC[C@]3(C)[C@H](CC[C@@H]4[C@@]5(C)CCC(=O)C(C)(C)[C@@H]5CC[C@]43C)[C@@H]12 [BETUNOLIC ACID] | 0.64 | 16.1 | 3.8 | 48.4 | 49 | 2.3 | 36.8 | 73.5 | –
14 | C=C(C)[C@@H]1CC[C@]2(C)[C@H](CC[C@@H]3[C@@H]([C@]4(C)CC[C@H](C(C)(C)O)O4)CC[C@]32C)[C@@]1(C)CCC(=O)OC [METHYL SHOREATE] | 20.1 | 45.3 | 66.6 | 47.1 | 59.7 | 93.5 | 67.7 | 50.9 | –
15 | CC1(C)C(=O)CC[C@]2(C)[C@H]3CC[C@@H]4[C@@H]([C@]5(C)CCC(=O)O5)CC[C@@]4(C)[C@]3(C)CC[C@@H]12 [CABRALELACTONE] | 28.5 | > 100 | 63.5 | > 100 | 97.9 | > 100 | > 100 | > 100 | –
16 | CC(C)=CCC[C@](C)(O)[C@H]1CC[C@]2(C)[C@@H]1CC[C@@H]1[C@@]3(C)CCC(=O)C(C)(C)[C@@H]3CC[C@]12C [DIPTEROCARPOL] | 38.2 | > 100 | > 100 | > 100 | > 100 | > 100 | > 100 | > 100 | –
17 | COC(=O)CC(=O)O[C@@H]1CC[C@]2(C)[C@H]3C[C@@H](OC(C)=O)[C@@H]4[C@@H]([C@]5(C)CC[C@H](C(C)(C)O)O5)CC[C@@]4(C)[C@]3(C)CC[C@H]2C1(C)C [METHYL PAPYRIFERATE] | 3.7 | 32.6 | 33.8 | 10.6 | 48.9 | 31.1 | 49.6 | 36.8 | Active
18 | CC(=O)O[C@@H]1CC[C@]2(C)[C@H]3CC[C@@H]4[C@@H]([C@]5(C)CC[C@H](C(C)(C)O)O5)CC[C@@]4(C)[C@]3(C)CC[C@H]2C1(C)C | 43.6 | 41.6 | 44.8 | 68.3 | 47.5 | 89.6 | 54.2 | 50.5 | –
19 | COC(=O)CC(=O)O[C@@H]1CC[C@]2(C)[C@H]3CC[C@@H]4[C@@H]([C@]5(C)CC[C@H](C(C)(C)O)O5)CC[C@@]4(C)[C@]3(C)CC[C@H]2C1(C)C | 13.6 | 35.4 | 64.2 | 41.1 | 63.6 | 87 | 57.2 | 31.1 | –
20 | C=C(C)[C@@H](O)CC[C@](C)(O)[C@H]1CC[C@]2(C)[C@@H]1CC[C@@H]1[C@@]3(C)CCC(=O)C(C)(C)[C@@H]3CC[C@]12C | 29.8 | 40.2 | 70.2 | 50.4 | 73.1 | 78.5 | 58.8 | 35.9 | –
